Data set [1] is described as follows: Clearance in Sprague-Dawley rat at 5 mg/kg, iv measured up to 24 hrs by LC-MS/MS analysis. Type of data set: ADME, organism-based. The settings on record: in vivo.
Data set [2] can be described thus: Toxicity in BALB/c mouse assessed as macrophages at 70 mg/kg, po administered once daily for 7 days and measured on day 15 by flow cytometric analysis. Type of data set: organism-based. The following applies: in vivo, 168 h, time 7 day. Background: In flow cytometry, cells or beads pass a laser one at a time.
The nature of data set [3]: Toxicity in BALB/c mouse assessed as monocytes at 70 mg/kg, po administered once daily for 7 days and measured on day 15 by flow cytometric analysis. Type of data set: organism-based. The settings on record: in vivo, 168 h, time 7 day.
For data set [4], the target named is Glycogen synthase kinase-3 alpha (Homo sapiens, UniProt P49840). Nature of the data set: Inhibition of human GSKalpha S449A mutant (2 to 3nd residues) using YRRAAVPPSPSLSRHSSPHQS(p) EDEEE as substrate incubated for 40 mins in presence of [gamma-33P]-ATP by scintillation counting method. The gist of the method:
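Outsourced radioisotope (HotSpot) kinase assay run by a contract lab, with ATP at the kinase's Km(ATP). The IC50 was converted to an apparent Ki by the Cheng-Prusoff equation, Ki = IC50/(1+[ATP]/Km(ATP)), using the experimentally determined Km(ATP).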

Data set [5] can be described thus: Oral bioavailability in Sprague-Dawley rat at 20 mg/kg measured up to 24 hrs by LC-MS/MS analysis. It is filed as ADME, organism-based. The following applies: in vivo.
In a further data set the test system is MOLM-13. Nature of the data set: Growth inhibition human MOLM-13 cells after 72 hrs by resazurin or MTT assay. It is filed as functional. The gist of the method: (§1)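 Tumour cell lines kept in RPMI-1640, DMEM or MEM with 10% FBS at 37 °C, 5% CO2, mycoplasma-free. Exposure lasted 72 h. Viability was read by MTT for adherent solid-tumour lines and by resazurin for suspension leukaemia lines. GI50 came from nonlinear regression, given as mean ± standard deviation of at least two replicates unless stated otherwise.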
For orientation: Resazurin is reduced to fluorescent resorufin, in cell work by metabolically active cells.

The nature of data set [6]: Toxicity in BALB/c mouse assessed as increase in CD3-T cells at 70 mg/kg, po administered once daily for 7 days and measured on day 15 by flow cytometric analysis. The settings on record: in vivo, 168 h, time 7 day. It is filed as organism-based.
Data set [7] is described as follows: Tmax in Sprague-Dawley rat at 5 mg/kg, iv measured up to 24 hrs by LC-MS/MS analysis. It is filed as ADME, organism-based. The settings on record: in vivo.
Data set [8] can be described thus: Growth inhibition human PL-21 cells after 72 hrs by resazurin or MTT assay. It is filed as functional, PL21. The gist of the method:
as §1

The next data set has as its system HCT-116. In words: Growth inhibition human HCT-116 cells after 72 hrs by resazurin or MTT assay. Type of data set: functional. The gist of the method: as §1
For a further data set, the target named is CDK8/Cyclin C (Homo sapiens, UniProt P49336). In words: Inhibition of CDK8/cyclin C (unknown origin) using RBER-IRStide as substrate incubated for 60 mins in presence of [gamma33P]ATP by scintillation counting method. Type of data set: protein-complex assay.
A further data set deals with MDA-MB-453. In words: Growth inhibition human MDA-MB-453 cells after 72 hrs by resazurin or MTT assay. Type of data set: functional. The gist of the method:
as §1

A short description of data set [9]: Dissociation constant, pKa of the compound by UV spectrometric titration method. It is filed as physicochemical.
Data set [10] is described as follows: Volume of distribution at steady state in BALB/c mouse at 2 mg/kg, iv measured up to 24 hrs by LC-MS/MS analysis. The following applies: in vivo, read-out: Vdss.
Data set [11] addresses CDK3/Cyclin E (Homo sapiens) (UniProt P24864+Q00526). In words: Inhibition of CDK3/cyclin-E (unknown origin) at 1 uM. Type of data set: protein-complex assay. The gist of the method:
(§2)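 Residual activity of each kinase with compound at 1 µM, measured in a contracted radioisotope-based kinase profiling assay and expressed as % kinase activity remaining.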

The target in data set [12] is Cyclin-Y/Cyclin-dependent kinase 16 (Homo sapiens) (UniProt Q00536+Q8ND76). In words: Inhibition of CDK16/Cyclin Y (unknown origin) at 1 uM. Type of data set: protein-complex assay. The gist of the method: as §2
Data set [13] deals with CDK17/Cyclin-Y (Homo sapiens) (UniProt Q00537+Q8ND76). In words: Inhibition of CDK17/Cyclin Y (unknown origin) at 1 uM. It is filed as protein-complex assay. The gist of the method: as §2
Data set [14] in a line: AUC in BALB/c mouse at 2 mg/kg, iv measured up to 24 hrs by LC-MS/MS analysis. The settings on record: in vivo.
In data set [15] the target is Cyclin-dependent kinase 4/cyclin D1 (Homo sapiens) (UniProt P11802+P24385). Nature of the data set: Inhibition of CDK4/cyclin-D1 (unknown origin) at 1 uM. Type of data set: protein-complex assay. The gist of the method: as §2
Data set [16] concerns the target Cyclin-dependent kinase 5/CDK5 activator 1 (Homo sapiens) (UniProt Q00535+Q15078). In words: Inhibition of CDK5/p25 (unknown origin) at 1 uM. Type of data set: protein-complex assay. The gist of the method:
as §2

A short description of data set [17]: Cmax in BALB/c mouse at 10 mg/kg, po measured up to 24 hrs by LC-MS/MS analysis. The following applies: in vivo.
Data set [18] can be described thus: Toxicity in BALB/c mouse assessed as increase in body weight at 70 mg/kg, po administered once daily for 7 days and measured on day 15 relative to control. It is filed as organism-based. The following applies: in vivo, 168 h, time 7 day.
Data set [19] addresses CDK6/cyclin D3 (Homo sapiens) (UniProt P30281+Q00534). Nature of the data set: Inhibition of CDK6/cyclin-D3 (unknown origin) at 1 uM. Type of data set: protein-complex assay. The gist of the method:
as §2

For data set [20], the target named is Cyclin-dependent kinase 1/cyclin B1 (Homo sapiens, UniProt P06493). Nature of the data set: Inhibition of CDK1/cyclin-B (unknown origin). Type of data set: protein-complex assay. The gist of the method: (§3)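 IC50 measured in a contracted radiometric kinase assay with ATP at the experimentally determined Km(ATP) of each kinase. Apparent Ki was derived by Cheng-Prusoff: Ki = IC50/(1+[ATP]/Km(ATP)).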

The nature of data set [21]: AUC in BALB/c mouse at 10 mg/kg, po measured up to 24 hrs by LC-MS/MS analysis. The settings on record: in vivo.
The nature of data set [22]: Tmax in BALB/c mouse at 10 mg/kg, po measured up to 24 hrs by LC-MS/MS analysis. The following applies: in vivo.
For data set [23], the system named is Glycogen synthase kinase-3 alpha (Homo sapiens), P49840 [UNDEFINED MUTATION]. In words: Inhibition of human GSKalpha S449A mutant (2 to 3nd residues) at 1 uM using YRRAAVPPSPSLSRHSSPHQS(p) EDEEE as substrate incubated for 40 mins in presence of [gamma-33P]-ATP by scintillation counting method relative to control. The gist of the method: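 Single-point screen of residual kinase activity (%) at 1 µM compound. Run as a contract radiometric [γ-33P]-ATP kinase assay, either the KinaseProfiler service or the HotSpot assay. ATP was set at the experimentally determined Km(ATP) of each kinase.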

Data set [24] deals with Cyclin-dependent kinase 1/cyclin B1 (Homo sapiens) (UniProt P06493+P14635). Nature of the data set: Inhibition of CDK1/cyclin-B (unknown origin) at 1 uM relative to control. Type of data set: protein-complex assay. The gist of the method: as §2
Data set [25] can be described thus: Clearance in BALB/c mouse at 2 mg/kg, iv measured up to 24 hrs by LC-MS/MS analysis. The settings on record: in vivo.
Data set [26] addresses CDK7/Cyclin H/MNAT1 (Homo sapiens) (UniProt P51946+P50613+P51948). Nature of the data set: Inhibition of CDK7/cyclin H/MNAT1 (unknown origin) at 1 uM. Type of data set: protein-complex assay. The gist of the method:
as §2

A further data set deals with CDK9/cyclin T1 (Homo sapiens, UniProt P50750). In words: Inhibition of CDK9/Cyclin T1 (unknown origin). It is filed as protein-complex assay. The gist of the method: as §3

SMILES strings stand for the structures. The source made the active and inactive calls. The calls are words filed in the database; no cut-off is given here.

CDK8/Cyclin C, sequence (P49336 whole entry): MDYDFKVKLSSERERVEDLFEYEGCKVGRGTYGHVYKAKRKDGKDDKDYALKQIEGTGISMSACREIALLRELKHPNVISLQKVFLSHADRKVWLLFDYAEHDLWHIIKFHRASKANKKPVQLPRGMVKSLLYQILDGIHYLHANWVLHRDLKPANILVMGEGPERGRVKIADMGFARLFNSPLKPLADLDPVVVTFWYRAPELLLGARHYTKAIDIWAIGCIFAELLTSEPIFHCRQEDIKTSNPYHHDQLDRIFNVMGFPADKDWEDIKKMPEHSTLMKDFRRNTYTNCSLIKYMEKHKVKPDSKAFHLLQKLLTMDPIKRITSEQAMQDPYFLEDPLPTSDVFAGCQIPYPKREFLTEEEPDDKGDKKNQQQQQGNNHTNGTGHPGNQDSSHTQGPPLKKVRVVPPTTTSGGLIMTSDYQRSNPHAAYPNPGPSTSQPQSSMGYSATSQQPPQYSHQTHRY
CDK8/Cyclin C, sequence (P24863 whole entry, further chain): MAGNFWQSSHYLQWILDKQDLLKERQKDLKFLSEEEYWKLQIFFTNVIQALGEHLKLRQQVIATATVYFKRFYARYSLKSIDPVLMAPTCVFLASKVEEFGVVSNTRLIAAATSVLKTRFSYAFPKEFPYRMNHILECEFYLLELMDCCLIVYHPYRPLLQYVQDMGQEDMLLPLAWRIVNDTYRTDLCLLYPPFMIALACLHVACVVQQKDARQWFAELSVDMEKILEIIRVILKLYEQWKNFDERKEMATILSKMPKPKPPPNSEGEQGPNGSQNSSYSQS
Glycogen synthase kinase-3 alpha, sequence (P49840 whole entry): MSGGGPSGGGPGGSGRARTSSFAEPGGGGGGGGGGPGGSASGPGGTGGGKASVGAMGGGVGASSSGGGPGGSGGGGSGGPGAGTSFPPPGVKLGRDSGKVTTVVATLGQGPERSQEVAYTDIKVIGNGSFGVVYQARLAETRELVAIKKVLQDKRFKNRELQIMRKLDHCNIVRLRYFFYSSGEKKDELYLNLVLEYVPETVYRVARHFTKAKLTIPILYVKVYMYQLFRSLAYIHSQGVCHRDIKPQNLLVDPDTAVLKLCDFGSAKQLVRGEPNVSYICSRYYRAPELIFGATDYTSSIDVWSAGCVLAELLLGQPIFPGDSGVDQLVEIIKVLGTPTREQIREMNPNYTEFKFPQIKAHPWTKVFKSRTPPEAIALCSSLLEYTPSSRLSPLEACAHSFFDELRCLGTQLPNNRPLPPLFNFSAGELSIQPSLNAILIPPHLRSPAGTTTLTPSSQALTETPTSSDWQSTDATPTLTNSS
CDK9/cyclin T1, sequence (O60563 whole entry): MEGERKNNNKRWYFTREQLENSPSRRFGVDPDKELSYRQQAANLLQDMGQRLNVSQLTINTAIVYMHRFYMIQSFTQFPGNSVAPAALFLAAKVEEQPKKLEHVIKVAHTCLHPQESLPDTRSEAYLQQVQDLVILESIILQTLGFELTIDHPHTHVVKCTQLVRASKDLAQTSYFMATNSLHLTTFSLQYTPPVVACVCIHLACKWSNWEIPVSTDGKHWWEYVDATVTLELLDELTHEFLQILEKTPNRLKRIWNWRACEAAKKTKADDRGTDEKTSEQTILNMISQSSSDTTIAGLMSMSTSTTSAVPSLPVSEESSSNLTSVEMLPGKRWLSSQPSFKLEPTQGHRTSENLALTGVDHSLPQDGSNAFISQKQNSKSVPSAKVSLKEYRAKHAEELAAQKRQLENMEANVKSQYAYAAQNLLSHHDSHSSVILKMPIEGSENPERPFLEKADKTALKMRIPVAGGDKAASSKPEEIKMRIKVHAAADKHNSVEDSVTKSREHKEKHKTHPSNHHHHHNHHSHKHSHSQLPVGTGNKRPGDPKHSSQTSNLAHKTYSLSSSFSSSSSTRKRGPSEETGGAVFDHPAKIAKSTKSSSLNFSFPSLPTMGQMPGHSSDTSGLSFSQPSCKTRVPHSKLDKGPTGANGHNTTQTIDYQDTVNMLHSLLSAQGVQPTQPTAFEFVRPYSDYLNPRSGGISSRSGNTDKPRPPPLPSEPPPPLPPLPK
CDK9/cyclin T1, sequence (P50750 whole entry): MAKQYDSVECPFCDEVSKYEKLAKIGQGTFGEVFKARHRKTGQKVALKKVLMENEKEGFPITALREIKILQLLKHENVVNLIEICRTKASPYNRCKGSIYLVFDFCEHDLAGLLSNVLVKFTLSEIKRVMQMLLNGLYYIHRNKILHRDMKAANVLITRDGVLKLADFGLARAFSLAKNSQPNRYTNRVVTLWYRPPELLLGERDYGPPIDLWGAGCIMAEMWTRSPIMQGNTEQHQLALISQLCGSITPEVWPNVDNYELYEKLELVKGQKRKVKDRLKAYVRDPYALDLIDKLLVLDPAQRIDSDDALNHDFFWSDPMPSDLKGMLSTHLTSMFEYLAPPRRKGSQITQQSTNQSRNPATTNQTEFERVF
Cyclin-dependent kinase 5/CDK5 activator 1 (Homo sapiens), sequence (Q00535 whole entry): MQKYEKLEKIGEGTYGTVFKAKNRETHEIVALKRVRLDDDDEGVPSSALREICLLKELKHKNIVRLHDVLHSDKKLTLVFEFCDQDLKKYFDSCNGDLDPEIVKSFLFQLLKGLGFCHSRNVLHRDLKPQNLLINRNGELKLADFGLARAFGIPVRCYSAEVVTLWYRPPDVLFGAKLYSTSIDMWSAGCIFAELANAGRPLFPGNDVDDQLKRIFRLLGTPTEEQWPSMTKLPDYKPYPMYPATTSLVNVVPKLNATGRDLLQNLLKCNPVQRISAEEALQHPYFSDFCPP
Cyclin-dependent kinase 5/CDK5 activator 1 (Homo sapiens), sequence (Q15078 99-307 partner limits assumed): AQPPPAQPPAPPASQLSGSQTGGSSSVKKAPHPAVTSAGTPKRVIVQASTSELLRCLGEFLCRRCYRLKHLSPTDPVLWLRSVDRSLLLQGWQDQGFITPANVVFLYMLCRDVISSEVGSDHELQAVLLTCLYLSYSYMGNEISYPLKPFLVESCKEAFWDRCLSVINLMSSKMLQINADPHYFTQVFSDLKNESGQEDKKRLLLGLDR
CDK17/Cyclin-Y (Homo sapiens), sequence (Q00537 whole entry): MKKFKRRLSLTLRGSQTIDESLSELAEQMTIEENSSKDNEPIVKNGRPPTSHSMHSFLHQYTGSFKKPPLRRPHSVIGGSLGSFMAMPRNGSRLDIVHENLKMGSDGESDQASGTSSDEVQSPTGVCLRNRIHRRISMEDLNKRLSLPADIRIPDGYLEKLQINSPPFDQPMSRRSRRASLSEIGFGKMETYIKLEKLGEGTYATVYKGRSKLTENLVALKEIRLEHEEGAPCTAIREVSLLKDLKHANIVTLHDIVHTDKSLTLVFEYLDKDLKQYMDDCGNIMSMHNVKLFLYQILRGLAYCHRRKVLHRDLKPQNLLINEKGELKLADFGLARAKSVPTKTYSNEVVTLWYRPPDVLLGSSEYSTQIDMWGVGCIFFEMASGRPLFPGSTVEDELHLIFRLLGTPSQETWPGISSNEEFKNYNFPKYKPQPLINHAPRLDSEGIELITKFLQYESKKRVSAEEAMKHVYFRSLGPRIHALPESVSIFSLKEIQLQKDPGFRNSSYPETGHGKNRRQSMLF
CDK17/Cyclin-Y (Homo sapiens), sequence (Q8ND76 2-341 partner limits assumed): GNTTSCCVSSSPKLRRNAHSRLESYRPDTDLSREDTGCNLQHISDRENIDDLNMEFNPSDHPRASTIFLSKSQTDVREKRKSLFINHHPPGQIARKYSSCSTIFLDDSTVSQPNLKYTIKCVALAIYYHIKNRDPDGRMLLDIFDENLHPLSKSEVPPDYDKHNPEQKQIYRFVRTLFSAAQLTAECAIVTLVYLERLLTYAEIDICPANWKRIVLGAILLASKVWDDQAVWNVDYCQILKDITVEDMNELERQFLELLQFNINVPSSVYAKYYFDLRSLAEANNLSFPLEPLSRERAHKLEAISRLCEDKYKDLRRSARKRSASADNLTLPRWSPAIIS
CDK3/Cyclin E (Homo sapiens), sequence (P24864 whole entry, looked up): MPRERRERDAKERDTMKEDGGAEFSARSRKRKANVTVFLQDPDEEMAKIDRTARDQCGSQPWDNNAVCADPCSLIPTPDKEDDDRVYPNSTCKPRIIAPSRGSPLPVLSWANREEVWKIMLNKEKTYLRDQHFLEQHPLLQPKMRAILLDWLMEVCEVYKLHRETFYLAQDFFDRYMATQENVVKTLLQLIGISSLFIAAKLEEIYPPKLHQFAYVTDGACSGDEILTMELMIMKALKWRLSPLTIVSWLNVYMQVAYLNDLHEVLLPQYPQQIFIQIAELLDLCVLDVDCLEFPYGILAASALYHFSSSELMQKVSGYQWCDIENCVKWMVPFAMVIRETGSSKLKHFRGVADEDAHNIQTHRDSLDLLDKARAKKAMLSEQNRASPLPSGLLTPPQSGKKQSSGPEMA
CDK3/Cyclin E (Homo sapiens), sequence (Q00526 whole entry, looked up): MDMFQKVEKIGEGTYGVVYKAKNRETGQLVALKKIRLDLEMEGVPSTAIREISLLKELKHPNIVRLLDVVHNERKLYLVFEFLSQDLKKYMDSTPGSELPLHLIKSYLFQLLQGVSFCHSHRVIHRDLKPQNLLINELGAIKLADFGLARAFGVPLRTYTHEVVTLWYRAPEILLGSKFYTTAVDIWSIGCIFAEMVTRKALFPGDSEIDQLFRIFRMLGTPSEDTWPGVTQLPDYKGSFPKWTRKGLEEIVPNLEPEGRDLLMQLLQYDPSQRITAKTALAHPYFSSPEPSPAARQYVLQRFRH
Glycogen synthase kinase-3 alpha (Homo sapiens), P49840 [UNDEFINED MUTATION], sequence (P49840 whole entry, looked up, stated change not applied): as the sequence (P49840 whole entry) above

In [1], `Cn1cc(-c2ccc(-c3cncc(Cl)c3N3CCC4(CCNC4=O)CC3)cc2)cn1` gave a clearance of 20 mL/min/kg. The Activity result is “Non-Toxic” in [2], “Non-Toxic” in [3] and “Toxic” in data set [6]. The inhibition constant Ki was found to be 0.231 µM in [4] and 0.009 µM on CDK8/Cyclin C. The compound also returned a bioavailability in data set [5] of 41%. Also, the GI50 was 2.8 µM in the data set on MOLM-13, 13.8 µM in data set [8], 46.2 µM in the data set on HCT-116 and 43.1 µM in the data set on MDA-MB-453. Further, the Tmax in data set [7] worked out at 4.2 min.

Turning to `O=C1NCCC12CCN(c1c(Cl)cncc1-c1cc3ccccc3o1)CC2`, the clearance in data set [1] was 23.2 mL/min/kg; in data set [25] it was 63 mL/min/kg. Also, in [9], the pKa amounted to 4.9. In addition, the Vd in [10] stood at 1.99 L/kg. Also, the inhibition result in [11], in data set [12], in [13], in [15], in data set [16] and in data set [19] was “inactive” each time. For the same compound, in [26], the inhibition result was “inactive”. Moreover, the Activity entry in [2] is recorded as “Non-Toxic”; in data set [3], “Non-Toxic”; in data set [18] it was 12%; in data set [6], “Toxic”. The AUC at 24 h turned out to be 1.39 µM·h in [14] and 2.3 µM·h in data set [21]. In addition, the Ki stood at 0.013 µM in data set [4], 1.89 µM in [20], 0.014 µM on CDK8/Cyclin C and 1.77 µM at CDK9/cyclin T1. Moreover, the concentration in data set [17] peaked (Cmax) at 5.01 µM. In data set [5], this compound came in with a bioavailability of 38%. The GI50 was determined as 6.18 µM in the data set with MOLM-13, 25.4 µM in data set [8], 40.6 µM with HCT-116 and 23.3 µM in the data set on MDA-MB-453. Further, the Tmax was found to be 2.4 min in data set [7] and 25.2 min in data set [22]. The inhibition in data set [23] and in [24] was above 50% each time.

As a reminder, the clearance is a measure of how efficiently the substance is removed, as volume per time. Low values mean a low capacity for elimination, high ones a high capacity for elimination. In general, Ki refers to the dissociation constant of the complex between target and ligand, obtained from inhibition or displacement. As a reminder, the bioavailability is dose-corrected exposure relative to a reference, in per cent. A high value points to good availability. What is called GI50 is the concentration that inhibits growth by half. A high value points to lower sensitivity of the cells. In general, Tmax refers to the time at which the peak concentration occurs. The pKa is the pH at which an ionisable group is half protonated. Higher therefore signals a weaker acid or stronger base. By inhibition is commonly meant the relative decrease from the control value, in per cent. One may read the AUC as concentration integrated over time. Low readings indicate low exposure, high ones high exposure. For orientation: Cmax means the peak of the concentration-time curve.
